PMC3705926 (Journal of ethnopharmacology, 2010)

Columns and labels:
[1] = system: 2ERE-luciferase reporter (ER) in MCF-7 cells; test: 2ERE-luciferase reporter gene assay in transiently transfected MCF-7 cells; assay type: cell-based, human; conditions: 1 μg/ml, 16 h
5-HT7 [2] = molecular target: T1, 5-HT7 (Homo sapiens, UniProt P34969); test: Serotonin 5-HT7 receptor radioligand binding; conditions: read-out: IC50, binding to serotonin receptor 5-HT7
5-HT1A = molecular target: T2, 5-HT1A (Homo sapiens, UniProt P08908); test: Serotonin 5-HT1A receptor radioligand binding; conditions: read-out: IC50, binding to serotonin receptor 5-HT1A
T2 sequence (P08908 1-422): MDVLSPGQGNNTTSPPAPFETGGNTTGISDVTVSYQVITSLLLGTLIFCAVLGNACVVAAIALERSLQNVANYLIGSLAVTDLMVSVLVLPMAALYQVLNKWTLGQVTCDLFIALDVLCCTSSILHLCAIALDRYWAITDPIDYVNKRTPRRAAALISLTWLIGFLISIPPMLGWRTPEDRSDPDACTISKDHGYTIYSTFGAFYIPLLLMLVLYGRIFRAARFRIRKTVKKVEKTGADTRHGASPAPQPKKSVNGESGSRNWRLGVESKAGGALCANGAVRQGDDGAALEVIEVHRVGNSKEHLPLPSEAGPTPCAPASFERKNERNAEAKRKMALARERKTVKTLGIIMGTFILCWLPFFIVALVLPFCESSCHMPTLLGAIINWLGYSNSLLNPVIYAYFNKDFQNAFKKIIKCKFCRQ
In short: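 Competition binding used Cos M6 cell membrane homogenate with [3H]5-CT (1.0 nM final) in 100 mM Tris-HCl, 1 mM EDTA, 1% ascorbic acid, pH 7.7, at 37°C for 30 min. Binding was stopped by rapid filtration and four ice-cold buffer washes, then counted by scintillation. IC50 came from non-linear curve fitting of at least triplicate determinations.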

5-HT7 [3] = molecular target: T1, 5-HT7; test: GTP shift experiment, [3H]LSD binding with or without 100 μM GTP
[4] = [3H]-LSD displacement, absence of GTP, two-site fit

T1 sequence (P34969 whole entry): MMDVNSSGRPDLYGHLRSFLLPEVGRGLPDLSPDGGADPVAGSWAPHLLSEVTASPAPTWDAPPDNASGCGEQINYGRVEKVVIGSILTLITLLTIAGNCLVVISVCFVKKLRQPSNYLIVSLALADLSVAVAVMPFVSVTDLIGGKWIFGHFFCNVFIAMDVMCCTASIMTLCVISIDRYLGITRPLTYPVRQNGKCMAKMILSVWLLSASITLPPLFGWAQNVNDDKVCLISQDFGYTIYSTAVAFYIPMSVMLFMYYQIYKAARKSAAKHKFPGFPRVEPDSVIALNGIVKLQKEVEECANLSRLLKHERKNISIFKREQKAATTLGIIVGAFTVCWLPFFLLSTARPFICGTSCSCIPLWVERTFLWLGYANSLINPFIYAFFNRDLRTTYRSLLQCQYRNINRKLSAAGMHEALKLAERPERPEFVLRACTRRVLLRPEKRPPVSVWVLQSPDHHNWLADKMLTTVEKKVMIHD

Substance	fold increase in luciferase activity [1]	IC50 (5-HT7 [2]) [µM]	IC50 (5-HT1A) [µM]	IC50, high-affinity state (5-HT7 [3]; [4]) [mg/L]	IC50, low affinity state (5-HT7 [3]; [4]) [mg/L]	Ki, high-affinity state (5-HT7 [3]; [4]) [mg/L]	Ki, low affinity state (5-HT7 [3]; [4]) [mg/L]	agonist/antagonist character at the 5-HT7 receptor (5-HT7 [3]; from GTP shift of the binding curve)	IC50 after addition of GTP (monophasic, low-affinity state) (5-HT7 [3]; with 100 μM GTP) [mg/L]	Ki after addition of GTP (5-HT7 [3]; with 100 μM GTP) [mg/L]
5, 6-Z-fadyenolide [Compound 2]	9.8 fold	23.2	–	–	–	–	–	–	–	–
9, 10-methylenedioxy-5, 6-Z-fadyenolide [Compound 1]	not active	8.3	16.1	0.014	37.7	0.00848	0.0267	partial agonist	11.5	6880
piperolide [Compound 3]	8.4 fold	34.7	–	–	–	–	–	–	–	–
